PG9 Ab binder: binds the HIV-1 gp120 antibody PG9 | TR-FRET gp120-PG9 antibody binding | 0.43% of 360,000 active | inhibition, % at 6.7 µM; in the data active means inhibition above about 8.5%
Rev-erbA mod: modulators of human Rev-erb alpha DNA binding | Rev-erbα–FITC-DNA binding, fluorescence polarization, 90 min | P20393 | activity, % at 10 µM | 0.79% of 370,000 active;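 active means activity above about 14%, limit read from the data; passing the limit was not always enough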;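 further: 0% = DMSO wells with 35 nM protein and 100% = DMSO wells with 750 nM protein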
Target sequence (P20393 whole entry, looked up): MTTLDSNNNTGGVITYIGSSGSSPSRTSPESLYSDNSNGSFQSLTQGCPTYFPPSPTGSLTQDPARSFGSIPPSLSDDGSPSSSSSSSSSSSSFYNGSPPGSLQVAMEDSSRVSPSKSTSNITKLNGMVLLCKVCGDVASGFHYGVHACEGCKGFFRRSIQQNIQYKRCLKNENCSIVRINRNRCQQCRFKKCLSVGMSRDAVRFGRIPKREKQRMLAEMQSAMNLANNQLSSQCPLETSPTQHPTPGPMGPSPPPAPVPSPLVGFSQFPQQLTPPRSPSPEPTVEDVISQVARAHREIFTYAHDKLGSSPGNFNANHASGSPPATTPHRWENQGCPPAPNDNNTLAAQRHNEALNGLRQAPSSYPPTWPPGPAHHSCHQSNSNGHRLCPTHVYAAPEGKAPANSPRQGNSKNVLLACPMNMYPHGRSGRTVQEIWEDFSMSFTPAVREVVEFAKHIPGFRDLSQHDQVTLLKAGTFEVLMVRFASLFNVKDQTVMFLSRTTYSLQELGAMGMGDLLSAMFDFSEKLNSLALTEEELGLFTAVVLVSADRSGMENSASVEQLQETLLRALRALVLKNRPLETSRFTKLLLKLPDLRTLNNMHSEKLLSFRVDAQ
Rin1-Abl PPI inh: human Rin1-Abl interaction inhibition; 0.4% of 360,000 active; TR-FRET Rin1/Abl binding, biochemical; inhibition, % at 7.35 µM; P00519+Q13671; in the data active means inhibition above about 5%, passing the limit was not always enough
TbMetRS inhib: Trypanosoma brucei MetRS inhibition; inhibition, % at 11.9 µM; 0.4% of 360,000 active; purified T. brucei MetRS, ATP depletion, Kinase-Glo luminescence;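 active means inhibition above a per-plate cutoff of the control wells' mean inhibition plus 3 SD, cut at about 5.5% in these data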;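 further: 0% = DMSO wells median and 100% = median of wells with control inhibitor compound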
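Test system: purified T. brucei MetRS enzyme. Also added: ATP, methionine and E. coli bulk tRNA substrates. Compound: 11.9 µM single point. Schedule: 15 min enzyme-compound preincubation, 2 h reaction, 10 min detection, 25 °C. Signal: luciferase luminescence of residual ATP, Kinase-Glo. Evaluation: percent inhibition versus plate control medians. Controls: DMSO wells, low control.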
Rin1-Abl confirm: confirmation of inhibitors of human Rin1-Abl interaction; shares compounds with Rin1-Abl PPI inh; TR-FRET Rin1-Abl binding, purified proteins; inhibition, % at 7.35 µM; 49% of 1,300 active; AID 602124
GFP quencher: counter-screen for Rin1-Abl inhibitors: GFP fluorescence quenchers | shares compounds with Rin1-Abl PPI inh | inhibitors/quenchers counterscreen | inhibition, % at 6.75 µM | 8.5% of 1,300 active | AID 602125;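 further: ABL1-eGFP fusion protein alone without its partner RIN1-SBP; 0% = protein with vehicle and 100% = wells lacking protein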
Starred values were filed as active, the others as inactive. Only some compounds are listed: those with a hit (about 1.8% of all), similar ones and a draw of the others. Unless noted, no stated cut-off is given here; in the data, active means inhibition above about 6.5%; inactive means the rest.

`CCOC(=O)Cn1nnnc1CN(Cc1cccs1)Cc1cc2cc(C)ccc2[nH]c1=O` gave PG9 Ab binder -1, Rev-erbA mod 2, Rin1-Abl PPI inh -2 and TbMetRS inhib 4.
Screening CCN(CC(=O)Nc1ccc2c(c1)OCCO2)C(=O)c1ccccc1Br returned PG9 Ab binder 0, Rev-erbA mod -3, Rin1-Abl PPI inh 2 and TbMetRS inhib 0.
CCCCCC1NC(=O)NC1CCCCCC(=O)O (configuration not stated) was read as PG9 Ab binder 1, Rev-erbA mod 2, Rin1-Abl PPI inh 14*, TbMetRS inhib 1, Rin1-Abl confirm 14* and GFP quencher 0.
For S=C1NCN(CC2CC2)CN1 the results were PG9 Ab binder 1 and Rev-erbA mod 2.
For C[C@H](CO)N1C[C@H](C)[C@@H](CN(C)C(=O)Cc2ccccc2)OCc2cn(nn2)CCCC1=O the results were PG9 Ab binder -1 and Rev-erbA mod -4.
`CC(C)(C)N(Cc1cn(Cc2ccccc2)nn1)S(=O)(=O)c1ccccc1Br` gave Rev-erbA mod 4.
C[C@@H]1CN([C@H](C)CO)C(=O)CCCn2cc(nn2)CO[C@H]1CN(C)S(=O)(=O)c1ccc(Cl)cc1 was read as PG9 Ab binder 0 and Rev-erbA mod -5.
CCN(CC(=O)NCc1ccc(Cl)cc1)C(=O)NCc1ccc(Cl)cc1 was read as PG9 Ab binder 0, Rev-erbA mod 0, Rin1-Abl PPI inh -1 and TbMetRS inhib 0.
For O=c1cc(-c2ccc(O)cc2)oc2ccccc12 the results were PG9 Ab binder 1, Rev-erbA mod 1, Rin1-Abl PPI inh -3 and TbMetRS inhib 0.
CC(=O)O[C@H]1C[C@@]2(C)[C@@H](C[C@@H](O)C3[C@]2(C)CC[C@H]2[C@H](C)[C@H](O)CC[C@]32C)/C1=C(/CCC=C(C)C)C(=O)O (some centres not stated) was read as Rev-erbA mod 1.
Cc1cc(NC(=O)c2cncc(Br)c2)no1 was read as PG9 Ab binder 0, Rev-erbA mod 1, Rin1-Abl PPI inh -3 and TbMetRS inhib -1.
Screening COc1ccccc1C1c2c(ncn(-c3ccccc3)c2=N)Oc2ccc3ccccc3c21 (configuration not stated) returned Rev-erbA mod -4.
For Cc1[nH]c(=O)[nH]c1C(=O)CCCCC(=O)OCC(=O)Nc1ccccn1 the results were PG9 Ab binder -2, Rev-erbA mod -5, Rin1-Abl PPI inh 90*, TbMetRS inhib 0, Rin1-Abl confirm 97* and GFP quencher -1.
Screening O=c1[nH]c2ccccc2n1CCCSCCCn1c(=O)[nH]c2ccccc21 returned PG9 Ab binder 1, Rev-erbA mod -2, Rin1-Abl PPI inh 8.7*, TbMetRS inhib 0, Rin1-Abl confirm 14* and GFP quencher 1.
`Nc1c(C(=O)Nc2ccccc2)sc2nc3c(c(-c4ccco4)c12)CCCC3` gave PG9 Ab binder 0, Rev-erbA mod 0, Rin1-Abl PPI inh 0 and TbMetRS inhib 0.
`CC(=O)N1CCOc2ccc(S(=O)(=O)NCc3ccc(F)cc3)cc21` gave PG9 Ab binder -1, Rev-erbA mod -7, Rin1-Abl PPI inh -2 and TbMetRS inhib 0.
Cc1cccc(OCCn2c(=O)oc3ccc(C)cc32)c1 was read as PG9 Ab binder 0, Rev-erbA mod 3, Rin1-Abl PPI inh 5.8*, TbMetRS inhib -1, Rin1-Abl confirm -1 and GFP quencher 1.
Screening O=c1[nH]cncc1OCc1ccccc1 returned PG9 Ab binder 1, Rev-erbA mod 4, Rin1-Abl PPI inh -1 and TbMetRS inhib 0.
`CCNc1nc(N2CCCCC2)nc(-n2nnc(C(=O)OCC)c2C)n1` gave PG9 Ab binder 1, Rev-erbA mod -4, Rin1-Abl PPI inh 5.8*, TbMetRS inhib 0, Rin1-Abl confirm 2 and GFP quencher 1.
Screening COc1ccc(C(C)=O)cc1CC1(C)C(=O)Nc2ccc(OC(F)(F)F)cc21 (configuration not stated) returned PG9 Ab binder -1, Rev-erbA mod 7, Rin1-Abl PPI inh -5 and TbMetRS inhib 0.
For Brc1ccc(N=NNc2ccccc2)cc1 the results were PG9 Ab binder -3, Rev-erbA mod -3, Rin1-Abl PPI inh 5.8*, TbMetRS inhib 1, Rin1-Abl confirm -2 and GFP quencher -1.
CCc1ccc(S(=O)(=O)ON2C(=O)c3ccccc3C2=O)cc1 was read as PG9 Ab binder 1, Rev-erbA mod 5, Rin1-Abl PPI inh 3 and TbMetRS inhib 0.
Screening Cn1ncc(Cl)c(Oc2ccccc2)c1=O returned Rev-erbA mod 5, Rin1-Abl PPI inh -5 and TbMetRS inhib -1.
C[C@H](O)[C@@H]1CN2CCc3ccc(-c4ccc5c(c4)OCO5)cc3[C@@H]2C[C@@H]1N(C)Cc1cc(Cl)cc(Cl)c1 was read as PG9 Ab binder 0 and Rev-erbA mod 1.
Screening O=S(=O)(Cc1ccccc1)N1CCN(c2ncccn2)CC1 returned PG9 Ab binder 0, Rev-erbA mod 0, Rin1-Abl PPI inh 7.2*, TbMetRS inhib 0, Rin1-Abl confirm -1 and GFP quencher 0.
For CN(C)Cc1cc(O)c(CN(C)C)cc1O the results were PG9 Ab binder -2, Rev-erbA mod -6, Rin1-Abl PPI inh 13*, TbMetRS inhib 1, Rin1-Abl confirm 2 and GFP quencher 4.
O=C(c1ccccc1NS(=O)(=O)c1ccc(Br)cc1)N1CCOCC1 was read as PG9 Ab binder 0, Rev-erbA mod 2, Rin1-Abl PPI inh 1 and TbMetRS inhib 0.
For NCCNC(=O)Cc1ccc(NC(=O)Cc2ccc(Nc3ncnc4c3ncn4[C@@H]3O[C@H](CO)[C@@H](O)[C@H]3O)cc2)cc1 the results were PG9 Ab binder 0, Rev-erbA mod -8, Rin1-Abl PPI inh 16*, TbMetRS inhib 0, Rin1-Abl confirm 28* and GFP quencher -2.
Screening CCNc1cc2c(cc1O)CCC1C2CCC2(C)C(O)CCC12 (configuration not stated) returned PG9 Ab binder -2, Rev-erbA mod 1, Rin1-Abl PPI inh 13*, TbMetRS inhib 0, Rin1-Abl confirm -3 and GFP quencher 1.
For CCCC(=O)NC(c1ccco1)c1cc([N+](=O)[O-])c2cccnc2c1O (configuration not stated) the results were PG9 Ab binder -5, Rev-erbA mod -11, Rin1-Abl PPI inh 9.3*, TbMetRS inhib 1, Rin1-Abl confirm -3 and GFP quencher 5.
`CC(=O)c1ccc(OCc2cc(C(=O)N3CCC[C@H]3CO)no2)cc1` gave PG9 Ab binder 1, Rev-erbA mod 1, Rin1-Abl PPI inh 11*, TbMetRS inhib 0, Rin1-Abl confirm 10* and GFP quencher -1.

Screening results (PubChem BioAssay)
